Test results reported in ChEMBL document CHEMBL1124929, “Indolo[2,1-a]isoquinolines. Syntheses, steroid hormone receptor binding affinities, and cytostatic activity” (1990).

Legend:
[1] = target: T1, Androgen Receptor (Bos taurus) (UniProt Q5EM59); test: Relative binding affinity(RBA) for 50% displacement of [3H]mibolerone from Androgen receptor compared to testorone
T1 sequence (whole entry): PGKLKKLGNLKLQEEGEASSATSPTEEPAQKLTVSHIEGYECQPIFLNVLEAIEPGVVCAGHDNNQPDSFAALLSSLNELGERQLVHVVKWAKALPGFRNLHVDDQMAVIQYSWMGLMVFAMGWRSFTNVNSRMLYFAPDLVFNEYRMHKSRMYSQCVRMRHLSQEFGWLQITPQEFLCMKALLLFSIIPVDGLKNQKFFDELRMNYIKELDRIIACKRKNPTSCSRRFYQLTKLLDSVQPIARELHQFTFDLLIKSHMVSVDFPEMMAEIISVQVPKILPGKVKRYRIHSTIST
Summary of the method: (§1)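 Receptor source was calf uterine cytosol (105000g supernatant, 3 mg/mL protein in assay). Buffers were Tris/EDTA pH 7.4, with NaN₃ for ER, molybdate/glycerol for AR, and sucrose for PR. Tracers were 1 nM [³H]estradiol, [³H]mibolerone or [³H]Org 2058. Incubation was at 0–4 °C for 16 h (ER) or 2 h (AR, PR), with 4–6 competitor concentrations. Nonspecific binding used 2 µM of the unlabeled hormone. Separation was by dextran-coated charcoal. RBA is the ratio of IC50 values for hormone and compound ×100, mean of two triplicate experiments.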

[2] = target: Estrogen receptor (Bos taurus) (UniProt Q9XSB5+P49884); test: Relative binding affinity(RBA) for 50% displacement of [3H]-estradiol from Estrogen receptor compared to 17-beta-estradiol; assay type: protein assay; summary of the method: as §1
[3] = species: Bos taurus; test: Relative binding affinity(RBA) as ratio of progesterone and compound required to displace [3H]-org 2058 binding to Progesterone receptor by 50%; summary of the method: as §1
[4] = tested on: MCF7; test: Effect on hormone-dependent MCF-7 human breast cancer cell proliferation at 1x10E-6M; assay type: functional
Summary of the method: (§2)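 Cells were plated at about 2 × 10⁴ per well in six-well dishes. MCF-7 cells were grown in modified improved MEM with 5% NCS, switched to charcoal-treated NCS two weeks before the test, and exposed for 5 days with a re-dose on day 4. MDA-MB 231 cells were grown in McCoy 5a with 10% NCS and exposed for 2 days. Compounds were given 1 day after plating in 0.1% DMSO, with DMSO-matched controls. Read-out was cell number as % T/C, mean of three experiments with six dishes.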

[5] = tested on: MDA-MB-231; test: Cytostatic effect on hormone-independent MDA-MB 231 human breast cancer cell proliferation at5x10E-6M; assay type: functional; summary of the method: as §2
[6] = tested on: MDA-MB-231; test: Effect on [3H]thymidine incorporation into MDA-MB 231 human breast cancer cells at 1x10E-5 M; assay type: functional
Summary of the method: (§3)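 Cells were seeded at ~2 × 10⁴ per well, treated from the next day in 0.1% DMSO, with DMSO controls. MCF-7 cells were held in charcoal-stripped NCS for 2 weeks, treated for 5 days and re-dosed on day 4. MDA-MB 231 cells were grown in McCoy 5a/10% NCS and treated for 2 days. At the end, 1 µCi [³H]thymidine per well was added for 2 h. Result is % T/C, mean of three experiments × six dishes.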

[7] = tested on: MCF7; test: Effect on hormone-dependent MCF-7 human breast cancer cell proliferation at 1x10E-5 M; assay type: functional; summary of the method: as §2
[8] = tested on: MDA-MB-231; test: Effect on [3H]-thymidine incorporation into MDA-MB 231 human breast cancer cells at 1x10E-6M; assay type: functional; summary of the method: as §3
[9] = tested on: MCF7; test: Effect on [3H]thymidine incorporation into MCF-7 human breast cancer cells at 1x10E-6M; assay type: functional; summary of the method: as §3
[10] = tested on: MCF7; test: Effect on [3H]-thymidine incorporation into MCF-7 human breast cancer cells at 1x10E-5 M; assay type: functional; summary of the method: as §3
[11] = tested on: MDA-MB-231; test: Effect on [3H]thymidine incorporation into MDA-MB 231 human breast cancer cells at 5x10E-6M; assay type: functional; summary of the method: as §3
[12] = target: T2, Estrogen receptor (Mus musculus) (UniProt O08537+P19785); test: (§4) Estrogenic activity in uterotrophic assay in immature mice at 2 ug subcutaneous dose; assay type: functional
Summary of the method: (§5)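 Immature female NMRI mice, 20 days old, in groups of 6-10, were dosed sc once daily for three consecutive days. Compounds were given in PEG/0.9% saline 1:1; vehicle controls were included. Animals were killed 24 h after the last dose. Uteri were fixed in Bouin solution and the effect was taken as uterine dry weight (mg)/body weight (g) ×100, given as mean ± SD.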

[13] = target: T2, Estrogen receptor (Mus musculus); test: (§6) Estrogenic activity in uterotrophic assay in immature mice at 50.0 ug subcutaneous dose; assay type: functional; summary of the method: as §5
[14] = tested on: MCF7; test: Effect on [3H]thymidine incorporation into MCF-7 human breast cancer cells at 1x10E-5 M; assay type: functional; summary of the method: as §3
[15] = tested on: MDA-MB-231; test: Cytostatic effect on hormone-independent MDA-MB 231 human breast cancer cell proliferation at 1x10E-5 M; assay type: functional; summary of the method: as §2
[16] = tested on: MCF7; test: Effect on hormone-dependent MCF-7 human breast cancer cell proliferation at 5x10E-6M; assay type: functional; summary of the method: as §2
[17] = target: T2, Estrogen receptor (Mus musculus); test: Inhibition of 0.4 ug estrone-stimulated uterine growth in mice at 10.0 ug subcutaneous dose; assay type: functional
Summary of the method: (§7)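 Immature 20-day-old female NMRI mice received sc injections on three consecutive days. Each injection held 0.4 µg estrone plus the compound in PEG/saline 1:1. […] Significance was tested by Mann-Whitney U test.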

[18] = tested on: MCF7; test: Effect on [3H]thymidine incorporation into MCF-7 human breast cancer cells at 5x10E-6M; assay type: functional; summary of the method: as §3
[19] = target: T2, Estrogen receptor (Mus musculus); test: as §4; assay type: functional; summary of the method: as §5; remark: listed apart in the source
[20] = target: T2, Estrogen receptor (Mus musculus); test: as §6; assay type: functional; summary of the method: as §5; remark: listed apart in the source
[21] = target: T2, Estrogen receptor (Mus musculus); test: (§8) Estrogenic activity in uterotrophic assay in immature mice at 250 ug subcutaneous dose; assay type: functional; summary of the method: as §5
[22] = target: T2, Estrogen receptor (Mus musculus); test: (§9) Estrogenic activity in uterotrophic assay in immature mice at 10.0 ug subcutaneous dose; assay type: functional; summary of the method: as §5
[23] = target: T2, Estrogen receptor (Mus musculus); test: as §9; assay type: functional; summary of the method: as §5; remark: listed apart in the source
[24] = target: T2, Estrogen receptor (Mus musculus); test: as §8; assay type: functional; summary of the method: as §5; remark: listed apart in the source
[25] = target: T2, Estrogen receptor (Mus musculus); test: Inhibition of 0.4 ug estrone-stimulated uterine growth in mice at 50.0 ug subcutaneous dose; assay type: functional; summary of the method: as §7
[26] = target: T2, Estrogen receptor (Mus musculus); test: Inhibition of 0.4 ug estrone-stimulated uterine growth in mice at 250 ug subcutaneous dose; assay type: functional; summary of the method: as §7

T2 sequence (O08537 whole entry, looked up): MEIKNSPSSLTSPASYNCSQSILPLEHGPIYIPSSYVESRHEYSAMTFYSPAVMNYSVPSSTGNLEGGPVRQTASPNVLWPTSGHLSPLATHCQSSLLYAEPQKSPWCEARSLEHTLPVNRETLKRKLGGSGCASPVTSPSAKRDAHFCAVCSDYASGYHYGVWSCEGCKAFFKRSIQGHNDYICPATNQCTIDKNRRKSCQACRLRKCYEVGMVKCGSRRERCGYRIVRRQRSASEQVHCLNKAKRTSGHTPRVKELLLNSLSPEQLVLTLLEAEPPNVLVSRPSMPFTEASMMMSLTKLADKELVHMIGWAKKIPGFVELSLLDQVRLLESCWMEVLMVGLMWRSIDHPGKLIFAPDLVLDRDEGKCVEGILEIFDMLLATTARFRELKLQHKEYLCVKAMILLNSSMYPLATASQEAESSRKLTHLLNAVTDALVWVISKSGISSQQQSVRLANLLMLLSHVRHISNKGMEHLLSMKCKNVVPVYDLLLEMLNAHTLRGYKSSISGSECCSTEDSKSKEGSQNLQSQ
T2 sequence (P19785 whole entry, looked up): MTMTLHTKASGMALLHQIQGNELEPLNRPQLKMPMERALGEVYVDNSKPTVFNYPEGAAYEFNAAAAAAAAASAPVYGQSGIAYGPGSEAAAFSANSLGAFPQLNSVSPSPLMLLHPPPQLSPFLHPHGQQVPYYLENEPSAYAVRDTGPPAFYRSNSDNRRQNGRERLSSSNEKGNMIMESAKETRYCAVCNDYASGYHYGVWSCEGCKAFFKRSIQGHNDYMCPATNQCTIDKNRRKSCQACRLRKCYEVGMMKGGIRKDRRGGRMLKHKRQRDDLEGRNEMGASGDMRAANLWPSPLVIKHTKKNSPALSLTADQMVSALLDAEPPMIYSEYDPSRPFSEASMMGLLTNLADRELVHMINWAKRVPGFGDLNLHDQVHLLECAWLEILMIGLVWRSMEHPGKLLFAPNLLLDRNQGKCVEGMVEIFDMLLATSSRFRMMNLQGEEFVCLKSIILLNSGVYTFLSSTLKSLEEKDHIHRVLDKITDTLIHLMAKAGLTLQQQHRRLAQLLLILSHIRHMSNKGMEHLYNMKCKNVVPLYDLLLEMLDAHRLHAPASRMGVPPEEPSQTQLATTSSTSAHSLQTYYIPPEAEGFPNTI

SMILES | RBA [1] | RBA [2] | RBA [3] | T/C [5] [%] | T/C [6] [%] | T/C [7] [%] | T/C [11] [%] | other results
CC(=O)Oc1cc2c(cc1OC(C)=O)-c1cc3cc(OC(C)=O)c(OC(C)=O)cc3n1CC2 | < 0.01 | < 0.01 |  |  |  |  |  | 
CC(=O)Oc1ccc2c(c1)cc1n2CCc2cc(OC(C)=O)c(OC(C)=O)cc2-1 | < 0.01 | 0.15 | < 0.01 |  |  |  |  | 
CCc1cc2cc(OC(C)=O)ccc2c2cc3ccc(OC(C)=O)cc3n12 | 0.01 | 1.5 | < 0.01 | 8 | 3 | 5 | 7 | T/C [4]: 75%; T/C [8]: 80%; T/C [9]: 70%; T/C [10]: 3%
CC(=O)Oc1ccc2c(c1)CCn1c-2cc2cc(OC(C)=O)c(OC(C)=O)cc21 | < 0.01 | 0.01 |  |  |  |  |  | 
CCC1Cn2c(cc3cc(OC(C)=O)ccc32)-c2ccc(OC(C)=O)cc21 (stereo not given) | < 0.01 | 2.5 | < 0.01 | 88 | 25 | 31 | 90 | Effect [12]: 16.8; Effect [13]: 24.1; T/C [14]: 7%; T/C [15]: 45%; T/C [16]: 97%; inhibition [17]: 18.7%; T/C [18]: 95%; Effect [19]: 50.9; Effect [20]: 42.5; Effect [21]: 46.1; Effect [22]: 44.1; Effect [23]: 21.5; Effect [24]: 42.7; inhibition [25]: 23.3%; inhibition [26]: 22.4%
